This note sets out measurements from ChEMBL document CHEMBL1142721, “Nanomolar inhibitors of CNS epinephrine biosynthesis: (R)-(+)-3-fluoromethyl-7-(N-substituted aminosulfonyl)-1,2,3,4-tetrahydroisoquinolines as potent and highly selective inhibitors of phenylethanolamine N-methyltransferase1” (J Med Chem, 2005).

pKi: −log10 of the molar value.

This test concerns the target T1, Alpha-2A adrenergic receptor (Rattus norvegicus, UniProt P22909).
T1 sequence (P22909 whole entry): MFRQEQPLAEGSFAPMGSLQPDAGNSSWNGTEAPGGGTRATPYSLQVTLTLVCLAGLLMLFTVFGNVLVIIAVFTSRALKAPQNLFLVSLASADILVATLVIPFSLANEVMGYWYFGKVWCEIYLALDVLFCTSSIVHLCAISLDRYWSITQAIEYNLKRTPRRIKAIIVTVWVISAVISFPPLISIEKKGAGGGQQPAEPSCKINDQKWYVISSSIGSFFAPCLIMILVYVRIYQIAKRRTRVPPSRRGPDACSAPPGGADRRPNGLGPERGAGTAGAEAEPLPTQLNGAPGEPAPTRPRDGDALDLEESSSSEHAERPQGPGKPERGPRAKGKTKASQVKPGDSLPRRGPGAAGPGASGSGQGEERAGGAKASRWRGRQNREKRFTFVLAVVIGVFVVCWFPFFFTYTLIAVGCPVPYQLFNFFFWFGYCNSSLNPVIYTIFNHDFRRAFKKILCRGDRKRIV
As to the kind of experiment: In vitro binding affinity against rat Alpha-2 adrenergic receptor using [3H]clonidine. A digest of the protocol: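 Rat cortex membranes (male Sprague-Dawley) washed by three 50 000 × g spins in ice-cold 50 mM Tris/HCl pH 7.7. Incubated with [3H]clonidine at 2.0 nM final, 25 °C, 30 min. Bound ligand recovered on GF/B filters and counted. Nonspecific binding set with 2 µM phentolamine. Quadruplicate, 5 concentrations over a 16-fold range. IC50 from log-probit analysis, converted by Ki = IC50/(1 + [clonidine]/KD).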

For `O=S(=O)(Nc1ccc(Cl)cc1)c1ccc2c(c1)CN[C@H](CF)C2`, the pKi was 3.82.
In the case of `O=S(=O)(Nc1ccc(Cl)cc1)c1ccc2c(c1)CN[C@@H](CF)C2`, the negative-log Ki (pKi) was 3.85.
Consider `COCCCNS(=O)(=O)c1ccc2c(c1)CN[C@@H](CF)C2`, for which the negative-log Ki (pKi) is 3.17.
Molecule `CCNS(=O)(=O)c1ccc2c(c1)CN[C@@H](CF)C2` gave a pKi of 3.26.
On to `O=S(=O)(NCCC(F)(F)F)c1ccc2c(c1)CN[C@@H](CF)C2`, for which the pKi is 3.17.
`O=S(=O)(NCCC(F)(F)F)c1ccc2c(c1)CNC(CF)C2` (configuration not stated): the pKi is 3.18.
The value for `O=S(=O)(c1ccc2c(c1)CN[C@@H](CF)C2)N1CCSCC1` was 3.70; that for `CCCNS(=O)(=O)c1ccc2c(c1)CN[C@@H](CF)C2` was 3.24; that for `NS(=O)(=O)c1ccc2c(c1)CN[C@@H](CF)C2` was 3.15.
With `O=S(=O)(NCC(F)(F)F)c1ccc2c(c1)CN[C@@H](CF)C2`, the pKi is 3.00.
`CCNS(=O)(=O)c1ccc2c(c1)CNC(CF)C2` (racemic) gave a pKi of 3.26.
`COCCCNS(=O)(=O)c1ccc2c(c1)CNC(CF)C2` (racemic): the pKi was 3.12.
In turn, `O=S(=O)(NCC(F)(F)F)c1ccc2c(c1)CNC(CF)C2` (racemic) gave a negative logarithm of the Ki (pKi) of 2.92.
`O=S(=O)(Nc1ccc(Cl)cc1)c1ccc2c(c1)CNC(CF)C2` (racemic) gave a negative logarithm of the Ki (pKi) of 3.85.
Next, `O=S(=O)(c1ccc2c(c1)CNC(CF)C2)N1CCSCC1` (racemic): 3.72; `CCCNS(=O)(=O)c1ccc2c(c1)CNC(CF)C2` (racemic): 3.21; `NS(=O)(=O)c1ccc2c(c1)CNC(CF)C2` (racemic): 3.17.
